For 38 compounds, IC50, EC50 and Ka results are on record in ChEMBL document CHEMBL1145123, “Trisubstituted acridine derivatives as potent and selective telomerase inhibitors” (J Med Chem, 2003).

Assay [1] is described as follows: […]. The note with it: Homo sapiens, A-431. It counts as functional, cell-based.
For assay [2], the target named is Telomerase reverse transcriptase (Homo sapiens, UniProt O14746). Briefly: Inhibitory activity against human telomerase. Summed up:
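Modified TRAP assay with extract protein (0.04 μg) from exponentially growing A2780 cells. The enzyme was heat-inactivated at 80 °C, then CX primer was added and 31 PCR cycles were run. Products were quantified by gel phosphorimaging or filter scintillation counting. Agents were first screened against Taq polymerase at 1–50 μM.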

Assay [3] can be described thus: Cytotoxicity against ovarian carcinoma A2780 cell lines. It is filed as functional, cell-based. The note with it: Homo sapiens. Summed up: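 SRB assay. Cells were seeded at 3000–6000 per well and attached overnight. Salts dissolved in water at 500 μM were added in quadruplicate at 0.05, 0.25, 1, 5 and 25 μM final for 96 h. Cells were then fixed with cold 10% TCA and stained with 0.4% SRB. A540 was expressed as % of untreated control, and IC50 was derived.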

The species entered for assay [4] is Homo sapiens. Briefly: Affinity constant for binding to human 22-mer quadruplex. It counts as functional.
Another assay concerns the target Nucleic Acid. Briefly: (§1) Affinity constant for binding to duplex DNA. It is filed as functional, Homo sapiens.
The species entered for assay [5] is Homo sapiens. Described as §1. It is filed as functional, organism-based.

pEC50, pIC50: −log10 of the molar value. Where only a bound is given, the exact number is not on record here.

Telomerase reverse transcriptase, sequence (O14746 whole entry): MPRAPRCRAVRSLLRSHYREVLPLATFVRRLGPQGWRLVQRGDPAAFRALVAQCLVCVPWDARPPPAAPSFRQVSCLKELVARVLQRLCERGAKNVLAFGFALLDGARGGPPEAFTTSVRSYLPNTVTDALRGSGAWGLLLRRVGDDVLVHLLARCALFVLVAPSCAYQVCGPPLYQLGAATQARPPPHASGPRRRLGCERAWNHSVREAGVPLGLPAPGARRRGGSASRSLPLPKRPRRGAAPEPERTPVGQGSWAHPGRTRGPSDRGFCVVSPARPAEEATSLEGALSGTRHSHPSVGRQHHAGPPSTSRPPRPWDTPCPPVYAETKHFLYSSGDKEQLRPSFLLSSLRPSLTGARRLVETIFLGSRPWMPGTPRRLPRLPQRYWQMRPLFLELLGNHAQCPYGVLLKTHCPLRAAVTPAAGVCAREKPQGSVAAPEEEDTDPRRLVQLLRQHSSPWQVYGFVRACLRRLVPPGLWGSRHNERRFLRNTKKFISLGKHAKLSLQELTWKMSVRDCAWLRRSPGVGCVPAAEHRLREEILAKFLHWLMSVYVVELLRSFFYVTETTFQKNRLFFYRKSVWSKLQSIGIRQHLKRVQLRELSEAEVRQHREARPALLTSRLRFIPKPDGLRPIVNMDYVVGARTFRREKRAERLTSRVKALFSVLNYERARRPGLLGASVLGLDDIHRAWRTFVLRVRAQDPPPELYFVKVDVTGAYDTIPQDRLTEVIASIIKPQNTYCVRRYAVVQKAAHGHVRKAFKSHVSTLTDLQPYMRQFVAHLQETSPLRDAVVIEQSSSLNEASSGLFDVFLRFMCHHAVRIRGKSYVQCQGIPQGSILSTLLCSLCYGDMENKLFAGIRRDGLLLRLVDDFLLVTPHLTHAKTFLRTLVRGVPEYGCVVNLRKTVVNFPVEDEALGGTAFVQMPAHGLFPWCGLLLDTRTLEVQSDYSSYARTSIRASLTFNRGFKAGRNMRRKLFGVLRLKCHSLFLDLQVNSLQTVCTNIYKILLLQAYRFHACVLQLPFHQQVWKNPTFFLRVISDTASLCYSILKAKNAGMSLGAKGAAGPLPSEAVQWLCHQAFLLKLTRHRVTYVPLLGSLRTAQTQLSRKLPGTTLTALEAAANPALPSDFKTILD

Take `CN(C)CCNc1c2cc(NC(=O)CCN3CCCC3)ccc2nc2ccc(NC(=O)CCN3CCCC3)cc12`: the pIC50 was less than 4.60 in assay [1] and 4.96 in assay [3]. In addition, the pEC50 in assay [2] is 6.24.

Turning to `Nc1ccccc1Nc1c2cc(NC(=O)CCN3CCCC3)ccc2nc2ccc(NC(=O)CCN3CCCC3)cc12`, the pIC50 was less than 4.60 in assay [1] and 4.75 in assay [3]. For the same compound, in assay [2], the negative logarithm of the EC50 (pEC50) is 6.77.

`O=C(CCN1CCCC1)Nc1ccc2nc3ccc(NC(=O)CCN4CCCC4)cc3c(Nc3ccccc3O)c2c1`: the negative logarithm of the IC50 (pIC50) in assay [1] was less than 4.60; in assay [3], 5.00. This compound showed a pEC50 in assay [2] of 5.99.

As to `Nc1ccccc1Nc1c2ccc(NC(=O)CCN3CCCC3)cc2nc2ccc(NC(=O)CCN3CCCC3)cc12`, the results for the negative-log IC50 (pIC50) in assay [1] and in assay [3] were less than 4.60 and 4.80, respectively. The compound also gave a negative logarithm of the EC50 (pEC50) in assay [2] of 6.96.

Regarding `CC(=O)c1ccc(Nc2c3ccc(NC(=O)CCN4CCCC4)cc3nc3cc(NC(=O)CCN4CCCC4)ccc23)cc1`, the values for the pIC50 in assay [1] and in assay [3] were 5.66 and 5.49, respectively. This compound also had a negative-log EC50 (pEC50) in assay [2] of 7.40.

In the case of `CN(C)c1ccc(Nc2c3ccc(NC(=O)CCN4CCCC4)cc3nc3ccc(NC(=O)CCN4CCCC4)cc23)cc1`, the pIC50 is 5.00 in assay [1] and 5.10 in assay [3]. Besides, in assay [2], the negative-log EC50 (pEC50) is 6.77.

For the compound `COCCNc1c2ccc(NC(=O)CCN3CCCC3)cc2nc2cc(NC(=O)CCN3CCCC3)ccc12`, the pIC50 in assay [1] and in assay [3] was 5.00 throughout. In assay [2], this compound showed a negative logarithm of the EC50 (pEC50) of 6.85.

`CN(C)CCNc1c2ccc(NC(=O)CCN3CCCC3)cc2nc2ccc(NC(=O)CCN3CCCC3)cc12`: the negative-log IC50 (pIC50) in assay [1] and in assay [3] was less than 4.60 throughout. The pEC50 in assay [2] is 6.57.

`CN(C)CCCNc1c2ccc(NC(=O)CCN3CCCC3)cc2nc2cc(NC(=O)CCN3CCCC3)ccc12`: the pIC50 in assay [1] and in assay [3] was less than 4.60 each time. In assay [2], this compound gave a pEC50 of 7.22.

With `Nc1cccc(Nc2c3cc(NC(=O)CCN4CCCC4)ccc3nc3ccc(NC(=O)CCN4CCCC4)cc23)c1`, the pIC50 was less than 4.60 in assay [1] and 5.20 in assay [3]. In assay [2], the negative-log EC50 (pEC50) was 5.96.

As to `CN(C)c1cccc(Nc2c3ccc(NC(=O)CCN4CCCC4)cc3nc3cc(NC(=O)CCN4CCCC4)ccc23)c1`, the pIC50 in assay [1] is 5.70; in assay [3], 5.10. The compound also gave a pEC50 in assay [2] of 7.00.

On to `Nc1cccc(Nc2c3ccc(NC(=O)CCN4CCCC4)cc3nc3ccc(NC(=O)CCN4CCCC4)cc23)c1`, for which the values for the negative logarithm of the IC50 (pIC50) in assay [1] and in assay [3] were less than 4.60 and 4.80, respectively. Besides, the pEC50 in assay [2] was 6.68.

With `CN(C)c1cccc(Nc2c3cc(NC(=O)CCN4CCCC4)ccc3nc3ccc(NC(=O)CCN4CCCC4)cc23)c1`, the negative logarithm of the IC50 (pIC50) in assay [1] is 4.90; in assay [3], 5.49. Also, the pEC50 in assay [2] was 6.22.

For `CSc1ccccc1Nc1c2ccc(NC(=O)CCN3CCCC3)cc2nc2cc(NC(=O)CCN3CCCC3)ccc12`, the values for the pIC50 in assay [1] and in assay [3] were 5.60 and 7.00, respectively. The pEC50 in assay [2] was 6.82.

In the case of `CSc1cccc(Nc2c3ccc(NC(=O)CCN4CCCC4)cc3nc3cc(NC(=O)CCN4CCCC4)ccc23)c1`, the figures for the pIC50 in assay [1] and in assay [3] were 5.89 and 5.55, respectively. The same compound had a negative logarithm of the EC50 (pEC50) in assay [2] of 7.00.

In the case of `Nc1ccc(Nc2c3ccc(NC(=O)CCN4CCCC4)cc3nc3cc(NC(=O)CCN4CCCC4)ccc23)cc1`, the results for the Ka in the assay listed under Homo sapiens [4] and at Nucleic Acid were 16000000 M⁻¹ and 500000 M⁻¹, respectively. The negative logarithm of the IC50 (pIC50) in assay [1] and in assay [3] was 4.60 throughout. The pEC50 in assay [2] was 7.13.

As to `Nc1ccc(Nc2c3cc(NC(=O)CCN4CCCC4)ccc3nc3ccc(NC(=O)CCN4CCCC4)cc23)cc1`, the pIC50 in assay [1] and in assay [3] was less than 4.60 throughout. This compound gave a pEC50 in assay [2] of 6.70.

On to `CN(C)CCNc1c2ccc(NC(=O)CCN3CCCC3)cc2nc2cc(NC(=O)CCN3CCCC3)ccc12`, for which the Ka in the assay filed under Homo sapiens [4] stood at 57000000 M⁻¹; at Nucleic Acid, 4900000 M⁻¹. Moreover, the negative-log IC50 (pIC50) in assay [1] and in assay [3] was less than 4.60 in each case. The compound further gave a negative-log EC50 (pEC50) in assay [2] of 7.74.

As to `O=C(CCN1CCCC1)Nc1ccc2c(NC3CCCCC3)c3ccc(NC(=O)CCN4CCCC4)cc3nc2c1`, the pIC50 in assay [1] was 5.60; in assay [3] it was 4.90. The negative-log EC50 (pEC50) in assay [2] is 7.05.

Take `O=C(CCN1CCCC1)Nc1ccc2c(Nc3ccccc3)c3cc(NC(=O)CCN4CCCC4)ccc3nc2c1`: the figures for the negative logarithm of the IC50 (pIC50) in assay [1] and in assay [3] were 4.85 and 5.25, respectively. Moreover, in assay [2], the pEC50 was 5.88.

As for `CN(C)c1ccc(Nc2c3cc(NC(=O)CCN4CCCC4)ccc3nc3ccc(NC(=O)CCN4CCCC4)cc23)cc1`, the negative-log IC50 (pIC50) was less than 4.60 in assay [1] and 4.72 in assay [3]. The negative logarithm of the EC50 (pEC50) in assay [2] is 6.30.

As for `O=C(CCN1CCCC1)Nc1ccc2c(NC3CCCCC3)c3cc(NC(=O)CCN4CCCC4)ccc3nc2c1`, the pIC50 in assay [1] was 4.85; in assay [3] it was 5.00. This compound also had a pEC50 in assay [2] of 6.68.

`CN(C)c1ccc(Nc2c3ccc(NC(=O)CCN4CCCC4)cc3nc3cc(NC(=O)CCN4CCCC4)ccc23)cc1`: the Ka in the assay filed under Homo sapiens [5] is 400000 M⁻¹; in the assay filed under Homo sapiens [4], 16000000 M⁻¹. The figures for the negative-log IC50 (pIC50) in assay [1] and in assay [3] were 4.80 and 5.00, respectively. In assay [2], this compound showed a pEC50 of 6.94.

`CN1CCCC1CCNc1c2ccc(NC(=O)CCN3CCCC3)cc2nc2cc(NC(=O)CCN3CCCC3)ccc12` (stereo unspecified): the pIC50 in assay [1] is 4.60; in assay [3] it was less than 4.60. Besides, the pEC50 in assay [2] was 7.74.

Consider `O=C(CCN1CCCC1)Nc1ccc2c(NCc3cccnc3)c3ccc(NC(=O)CCN4CCCC4)cc3nc2c1`, for which the pIC50 in assay [1] and in assay [3] was less than 4.60 throughout. The compound also showed a negative-log EC50 (pEC50) in assay [2] of 7.18.

As to `COc1ccc(Nc2c3cc(NC(=O)CCN4CCCC4)ccc3nc3ccc(NC(=O)CCN4CCCC4)cc23)cc1`, the values for the pIC50 in assay [1] and in assay [3] were 4.90 and 5.00, respectively. For the same compound, the pEC50 in assay [2] is 6.34.

As for `Nc1ccccc1Nc1c2ccc(NC(=O)CCN3CCCC3)cc2nc2cc(NC(=O)CCN3CCCC3)ccc12`, the negative logarithm of the IC50 (pIC50) is 5.15 in assay [1] and 4.96 in assay [3]. In addition, in assay [2], the negative logarithm of the EC50 (pEC50) was 7.70.

With `Nc1ccc(Nc2c3ccc(NC(=O)CCN4CCCC4)cc3nc3ccc(NC(=O)CCN4CCCC4)cc23)cc1`, the pIC50 in assay [1] and in assay [3] was less than 4.60 in each case. Further, the pEC50 in assay [2] is 7.10.

With `CC(=O)Nc1cccc(Nc2c3ccc(NC(=O)CCN4CCCC4)cc3nc3cc(NC(=O)CCN4CCCC4)ccc23)c1`, the pIC50 in assay [1] and in assay [3] was less than 4.60 each time. This compound also gave a pEC50 in assay [2] of 7.00.

On to `O=C(CCN1CCCC1)Nc1ccc2c(Nc3ccc(F)cc3)c3ccc(NC(=O)CCN4CCCC4)cc3nc2c1`, for which the pIC50 in assay [1] was 6.30; in assay [3], 5.49. The compound further showed a pEC50 in assay [2] of 7.15.

`O=C(CCN1CCCC1)Nc1ccc2c(NC3CC3)c3ccc(NC(=O)CCN4CCCC4)cc3nc2c1`: the negative logarithm of the IC50 (pIC50) in assay [1] was less than 4.60; in assay [3], 4.72. Further, the pEC50 in assay [2] is 7.30.

Turning to `O=C(CCN1CCCC1)Nc1ccc2c(NC3CCCCCC3)c3ccc(NC(=O)CCN4CCCC4)cc3nc2c1`, the pIC50 in assay [1] and in assay [3] was 5.49 each time. This compound showed a pEC50 in assay [2] of 6.68.

For `Nc1cccc(Nc2c3ccc(NC(=O)CCN4CCCC4)cc3nc3cc(NC(=O)CCN4CCCC4)ccc23)c1`, the pIC50 in assay [1] and in assay [3] was 4.90 throughout. The compound also gave a negative logarithm of the EC50 (pEC50) in assay [2] of 7.22.

Consider `COc1cccc(Nc2c3cc(NC(=O)CCN4CCCC4)ccc3nc3ccc(NC(=O)CCN4CCCC4)cc23)c1`, for which the pIC50 was 5.00 in assay [1] and 5.60 in assay [3]. The same compound had a negative logarithm of the EC50 (pEC50) in assay [2] of 5.56.

In the case of `O=C(CCN1CCCC1)Nc1ccc2c(NCCN3CCCCC3)c3ccc(NC(=O)CCN4CCCC4)cc3nc2c1`, the negative-log IC50 (pIC50) in assay [1] was 4.95; in assay [3] it was 4.90. For the same compound, the negative logarithm of the EC50 (pEC50) in assay [2] is 7.30.

As to `O=C(CCN1CCCC1)Nc1ccc2cc3ccc(NC(=O)CCN4CCCC4)cc3nc2c1`, the Ka in the assay listed under Homo sapiens [4] was found to be 1300000 M⁻¹; at Nucleic Acid, 1100000 M⁻¹. This compound also showed a pEC50 in assay [2] of 5.28. The same compound gave a pIC50 in assay [3] of 5.59.

On to `CN(C)CCCNc1c2ccc(NC(=O)CCN3CCCC3)cc2nc2ccc(NC(=O)CCN3CCCC3)cc12`, for which the pIC50 in assay [1] and in assay [3] was less than 4.60 throughout. The compound also gave a negative logarithm of the EC50 (pEC50) in assay [2] of 7.10.

Turning to `O=C(CCN1CCCC1)Nc1ccc2nc3ccc(NC(=O)CCN4CCCC4)cc3c(Nc3ccccc3)c2c1`, the pIC50 in assay [1] was 4.90; in assay [3], 5.59. Further, the pEC50 in assay [2] was 5.89.

In general, pIC50 refers to the IC50 on a negative log10 scale, so that one unit is a factor of ten. Higher therefore signals a small IC50. As a reminder, the pEC50 is −log10 of the EC50, conventionally taken in molar units. A lower pEC50 goes with a high EC50.
